# Sampled rows, rich in hits. Any-hit rate of the full collection: about 4.2%.
# hERG protect – hERG rescue from dofetilide block, primary screen, cell-based, CHO-hERG, FluxOR thallium flux, dofetilide IC70. activation (rescue from dofetilide block), less the hit threshold, % at 10 µM. AID 1511, 2009. hit rate 0.51% among 310,000. dofetilide IC70 present;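 active = activation above the mean of controls blocked by dofetilide plus 5 SD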;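 note: thallium influx through hERG after potassium depolarization seen as dye fluorescence rise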
# Cl transport mod – KCC2 cotransporter modulators, thallium flux, primary screen, cell-based, HEK293 KCC2, FluoZin-2 fluorescence, MLSMR. Solute carrier family 12 member 5 (Homo sapiens), Q9H2X9. KCC2 cells, thallium flux FluoZin-2 fluorescence. B-score of Tl+ flux slope (higher = more flux/activation; lower = inhibition) at 10 µM. hit rate 2.2% among 190,000. AID 1456, 2008;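 active = thallium flux slope and its plate-corrected score both differing from the plate sample mean at a set confidence after two filtering rounds, in either direction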;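 note: slope of fluorescence scaled to starting intensity during 10 to 20 s after thallium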
# SUMO Mot1 rescue – yeast Mot1-301 growth rescue at high temperature, primary screen, SUMOylation pathway inhibitor project, S. cerevisiae, ATP luminescence, 38.5C; S. cerevisiae Mot1-301 growth rescue; percent above DMSO median, 100 means doubled; growth rescue, % at 18.8 µM; hit rate 1% among 320,000;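 active = every valid replicate shows activation above 250% relative to neutral control wells; inactive = the rest, any valid replicate at or below 250%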;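 note: OY570 slx delta 5 strain wells were the positive control but not used for scaling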
# KCNQ1 inh – inhibitors of human KCNQ1 channel, primary screen, cell-based, thallium flux, high-throughput. Potassium voltage-gated channel subfamily KQT member 1 (Homo sapiens), P51787. hit rate 1.3% among 310,000. B-score at 10 µM. CHO-K1 KCNQ1, FluxOR thallium flux fluorescence; active compounds read high;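 active = compounds whose thallium flux B-score, printed positive for inhibition, exceeds three library SD while starting fluorescence stays within three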;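 note: channel opened by potassium depolarization with thallium stimulus after 20 min compound exposure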
# AI-2 QS modul – Vibrio harveyi AI-2 quorum sensing modulators, primary screen, JMH597 strain, luminescence/OD600 ratio. Vibrio harveyi JMH597 AI-2 luminescence/OD600 ratio, 9 h; active compounds read low; strain lacks LuxN and CqsS sensors; 0 = neutral-control median. AID 2094, 2009. hit rate 0.4% among 300,000. activity change, % at 7.5 µM; in the data active = activity change below about -75%, passing the limit was not always enough;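 note: luminescence divided by OD600 gain over 9 h not by final OD600 alone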
# KCNQ1 pot – potentiators or activators of KCNQ1 channel, primary screen, cell-based, thallium flux, high-throughput; AID 2648, 2010; CHO-K1 KCNQ1, thallium flux FluxOR fluorescence; active compounds read high; B-score at 10 µM; hit rate 0.35% among 310,000; Potassium voltage-gated channel subfamily KQT member 1 (Homo sapiens), P51787;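 active = fluorescence ratio B-score, a plate-corrected score, at least three library SD, with initial intensity B-score within 5 SD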
#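 Medium – assay buffer, equal DMSO in all wells · Material – CHO-K1 cell line with stable KCNQ1 potassium channel expression · Signal – kinetic FluxOR thallium fluorescence, 10-s 1-Hz baseline, 110-s post-stimulus read · Compound – single concentration per compound, DMSO matched to controls · Schedule – 37 °C overnight plating, 90-min dark dye load, 20-min compound pretreatment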
# Active calls of the source: *; i = inactive; · = no result shown.
SMILES,hERG protect,Cl transport mod,SUMO Mot1 rescue,KCNQ1 inh,AI-2 QS modul,KCNQ1 pot
O=c1c(-c2ccc(Cl)cc2)[n+]([O-])c2ccccc2n1O,40*,9.6*,6,i,8,32*
Cn1c(C(=O)N2CCCC(C(=O)NCCN3CCOCC3)C2)cc2sccc21 (stereo not drawn),7.3*,0.79,7,i,10,i
CNC(=S)N1CCc2cc(OC)c(OC)cc2C1,-2,0.61,-18,i,-6,i
COc1ccc(CNCCNC(=O)c2cccs2)c(OC)c1OC,-11,-0.4,-19,i,14,i
COc1ccc2c(O)c(-c3c(C)cc(C)cc3C)c(=O)[nH]c2c1,-8,·,-4,i,11,i
CC(NC(=O)C1CCN(S(=O)(=O)c2cccs2)CC1)c1cccc(Cl)c1 (stereo not drawn),·,·,11,·,·,·
Cc1ccc(-c2csc(NC(=O)c3ccc(C)o3)n2)cc1,-7,-0.39,182,i,0,i
CCN(CC)c1cc(CS(=O)c2ccccc2)nc(-c2ccccc2)n1 (stereo not drawn),-21,-0.21,-16,i,3,i
Cn1c(=O)c2cc(S(=O)(=O)NC(C(=O)N3CCCCCC3)c3ccccc3)ccc2n(C)c1=O (stereo not drawn),·,0.24,-4,·,·,·
CN(c1ccccc1)S(=O)(=O)c1ccc(NC(=O)c2ccc(-c3ccccc3)cc2)cc1,-12,-0.27,-5,i,16,i
Cc1cccc(NC(=S)N/N=C/C(C)c2ccccc2)c1C (stereo not drawn),4.8*,5.5,20,i,8,i
O=C(Nc1ccccc1F)Nc1ccc([N+](=O)[O-])cc1Cl,-11,0.26,17,8*,-3,i
CN(/N=C/c1ccc(-c2ccc([N+](=O)[O-])cc2)o1)c1ccccc1,-6,·,-5,8*,-1,i
CCOc1cc(/C=N/O)cc(Br)c1OCC,-9,-0.6,12,i,17,i
Cc1ccc(N=Nc2ccc(O)c3ncccc23)cc1,20*,11*,-20,i,26,16*
CN(C)c1ccc(/C=C/c2ccc3ccccc3[n+]2C)cc1,-26,-1,-1,9*,-92*,i
O=C(Nc1ccccn1)c1cccs1,-5,0.39,-5,i,-10,i
Fc1ccc(NC(=S)NN=C2CCCCCC2)cc1,-10,22*,-19,i,11,i
CCOC(=O)Nc1ccc(C(=O)Oc2ccccc2)c(O)c1,-6,0.6,8,i,-9,i
CC1(C)CC(=O)C2=C(C1)NC(=O)CC2c1ccc(N(CCC#N)CCC#N)cc1 (stereo not drawn),3,-0.31,-4,i,33,i
COc1ccccc1/C=N/Nc1cc(N(C)C)nc(N(C)C)n1,-7,-0.53,5,6*,7,i
O=C(Cc1cccc(C(F)(F)F)c1)Nc1cc(S(=O)(=O)N2CCOCC2)ccc1N1CCCC1,·,·,-11,·,·,·
O=C(c1cccc(S(=O)(=O)N2CCCCC2)c1)N(CCc1ccccc1)Cc1ccccc1,-16,·,-1,6*,7,i
Cc1c(O)nc(SCC(=O)Nc2ccc3c4c(cccc24)CC3)n(-c2ccc(F)cc2)c1=O,-8,0.084,3,i,18,i
CC(=O)NC(c1ccc(Cl)cc1Cl)c1ccc2cccnc2c1O (stereo not drawn),-4,·,i,i,-84*,i
Cc1c(/C=N/NC(=O)CNc2ccccc2)c2ccccn2c1C(=O)c1ccc(Cl)cc1,-6,0.34,-7,i,24,i

# Screens (PubChem BioAssay)
